Measurements reported in ChEMBL document CHEMBL4406821, “Novel dual inhibitors targeting CDK4 and VEGFR2 synergistically suppressed cancer progression and angiogenesis” (Eur J Med Chem, 2019).
Activity calls are given as the source filed them. No cut-off for these calls is given here.

What was measured:
SiHa [1] = experiment: Induction of cell cycle arrest in human SiHa cells assessed as accumulation in G0/G1 phase at 80 nM incubated for 36 hrs by propidium iodide staining based flow cytometry; assay type: functional
How it was run: (§1)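 Cells were treated with graded concentrations for 36 h, then fixed overnight in 70% ice-cold ethanol at 4°C and resuspended in PBS. Staining used 50 µg/ml PI plus 5 µg/ml RNase at 37°C for 30 min. DNA content was analysed by FACS to give G0/G1, S and G2/M fractions.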

HeLa [2] = experiment: Antiproliferative activity against human HeLa cells assessed as reduction in cell viability at 80 nM incubated for 48 hrs by EdU staining based laser scanning confocal microscopy; assay type: functional
How it was run: (§2)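 Cells, 5×10^4, were seeded in 24-well plates and treated for 48 h. They were then labeled using an EdU Apollo 488 imaging kit with Hoechst 33342 nuclear stain and imaged by laser scanning confocal microscopy. Percent EdU-positive cells = EdU-positive/Hoechst-stained × 100%.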

HUVEC [3] = experiment: Antiproliferative activity against HUVEC cells assessed as reduction in cell viability measured after 72 hrs by CCK8 assay; assay type: functional, cell-based; conditions: Homo sapiens
How it was run: (§3)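 Cells were seeded at 3×10³ cells/well and exposed to a range of concentrations or vehicle for 72 h. Viability was read by CCK-8 at 450 nm, with DMSO as blank and five replicates per sample. IC50 was calculated from the dose-response.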

MDA-MB-231 [4] = experiment: Inhibition of colony formation in human MDA-MB-231 cells at 40 nM incubated for 5 days by crystal violet staining based light microscopy; assay type: functional, cell-based
How it was run: (§4)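 4 × 10^3 cells per well were cultured with graded concentrations for 5 days. Cells were then fixed with 20% methanol, stained with 0.5% crystal violet and photographed by light microscopy.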

HeLa [5] = experiment: Induction of cell cycle arrest in human HeLa cells assessed as accumulation in G0/G1 phase at 80 nM incubated for 36 hrs by propidium iodide staining based flow cytometry; assay type: functional; how it was run: as §1
SiHa [6] = experiment: Antitumor activity against human SiHa cells xenografted in NOD/SCID BALB/c mouse assessed as tumor growth inhibition at 40 mg/kg, po administered for 21 days; assay type: functional, organism-based
MDA-MB-231 [7] = experiment: Antiproliferative activity against human MDA-MB-231 cells assessed as reduction in cell viability measured after 72 hrs by CCK8 assay; assay type: functional, cell-based; conditions: MDA-MB-231, 72 h; how it was run: as §3
HeLa [8] = experiment: Induction of apoptosis in human HeLa cells assessed as decrease in Bcl2 expression at 80 nM incubated for 48 hrs by Western blot analysis; assay type: functional, cell-based
How it was run: (§5)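 Cells were treated for 48 h, washed three times with PBS, and lysed in RIPA buffer. Immunoblots used anti-Rb, anti-phospho-Rb, anti-Ki67 and anti-Bcl-2 (each 1:1000), with β-actin as loading control.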

SiHa [9] = experiment: Antiangiogenic activity against human SiHa cells xenografted in NOD/SCID BALB/c mouse assessed as reduction in CD31 expression at 40 mg/kg, po measured after 21 days by hematoxylin and eosin staining based immunohistochemistry; assay type: functional, organism-based
How it was run: (§6)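 Female NOD/SCID Balb/c mice, 6–8 weeks old, received 2×10^6 SiHa cells subcutaneously in the right flank. Once tumors reached 100 mm³, mice were randomized, 5 per group, and gavaged once daily for 21 days. Formalin-fixed, paraffin-embedded tumor sections were stained with Ki67 or CD31 antibody (1:100, 4 °C overnight), then biotin secondary and ABC-peroxidase/DAB, with hematoxylin counterstain.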

SiHa [10] = experiment: Inhibition of colony formation in human SiHa cells at 80 nM incubated for 5 days by crystal violet staining based light microscopy; assay type: functional, cell-based; how it was run: as §4
HeLa [11] = experiment: Antiproliferative activity against human HeLa cells assessed as reduction in cell viability measured after 72 hrs by CCK8 assay; assay type: functional, cell-based; how it was run: as §3
T47D [12] = experiment: Induction of apoptosis in human T47D cells assessed as decrease in Bcl2 expression at 40 nM incubated for 48 hrs by Western blot analysis; assay type: functional, cell-based
How it was run: (§7)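 Cancer cells were exposed to graded concentrations for 48 h, washed three times in PBS and lysed in RIPA buffer. Immunoblots were probed with anti-Rb, anti-phospho-Rb, anti-Ki67 and anti-Bcl-2, each at 1:1000. β-actin served as loading control.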

SiHa [13] = experiment: Antitumor activity against human SiHa cells xenografted in NOD/SCID BALB/c mouse assessed as reduction in Ki67 expression at 40 mg/kg, po measured after 21 days by hematoxylin and eosin staining based immunohistochemistry; assay type: functional, organism-based; how it was run: as §6
SiHa [14] = experiment: Induction of apoptosis in human SiHa cells at 40 nM incubated for 48 hrs by annexin V FITC and propidium iodide staining based flow cytometry; assay type: functional, cell-based
How it was run: (§8)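 Annexin V-FITC/PI double staining with flow-cytometric readout. MDA-MB-231, T-47D, SiHa and HeLa cells were treated with graded concentrations for 48 h. MDA-MB-231 and T-47D were grown in DMEM and SiHa in 1640 medium, each with 10% FBS and 1% penicillin/streptomycin at 37°C under 5% CO2. Early- and late-stage apoptotic fractions were scored.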

[15] = molecular target: CDK4/Cyclin D3 (Homo sapiens) (UniProt P11802+P30281); experiment: Inhibition of recombinant full length human CDK4/Cyclin D3 using Rb-fragmen as substrate at 1 uM incubated for 40 mins by [gamma-33P]-ATP based radiometric assay relative to control; assay type: protein-complex assay
How it was run: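 Kinase panel profiling at 1 μM performed by Eurofins KinaseProfiler; percent inhibition reported as mean of two independent experiments.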

HeLa [16] = experiment: Inhibition of colony formation in human HeLa cells at 80 nM incubated for 5 days by crystal violet staining based light microscopy; assay type: functional, cell-based; how it was run: as §4
MDA-MB-231 [17] = experiment: Induction of apoptosis in human MDA-MB-231 cells assessed as decrease in Bcl2 expression at 40 nM incubated for 48 hrs by Western blot analysis; assay type: functional, cell-based; how it was run: as §5
SiHa [18] = experiment: Antiproliferative activity against human SiHa cells assessed as reduction in cell viability measured after 72 hrs by CCK8 assay; assay type: functional, cell-based; how it was run: as §3
MDA-MB-231 [19] = experiment: Induction of apoptosis in human MDA-MB-231 cells at 40 nM incubated for 48 hrs by annexin V FITC and propidium iodide staining based flow cytometry; assay type: functional, cell-based; how it was run: as §8
HeLa [20] = experiment: Induction of apoptosis in human HeLa cells at 40 nM incubated for 48 hrs by annexin V FITC and propidium iodide staining based flow cytometry; assay type: functional, cell-based
How it was run: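 Cells were treated for 48 h, stained with FITC Annexin V and PI, and analyzed by flow cytometry to count early and late apoptotic cells.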

HUVEC [21] = experiment: Antiproliferative activity against HUVEC cells assessed as reduction in cell viability at 40 nM measured upto 72 hrs by CCK8 assay; assay type: functional, cell-based; conditions: Homo sapiens
How it was run: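 HUVECs, 3×10³ cells/well, kept in 1640 medium with 10% FBS at 37°C and 5% CO₂. Cells were treated at 20 or 40 nM or vehicle, and viability was read by CCK-8 (absorbance 450 nm) at 0, 12, 24, 36, 48, 60 and 72 h. Five replicates per sample.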

MDA-MB-231 [22] = experiment: Induction of cell cycle arrest in human MDA-MB-231 cells assessed as accumulation in G0/G1 phase at 40 nM incubated for 36 hrs by propidium iodide staining based flow cytometry; assay type: functional; how it was run: as §1
T47D [23] = experiment: Induction of cell cycle arrest in human T47D cells assessed as accumulation in G0/G1 phase at 40 nM incubated for 36 hrs by propidium iodide staining based flow cytometry; assay type: functional; how it was run: as §1
T47D [24] = experiment: Antiproliferative activity against human T47D cells assessed as reduction in cell viability measured after 72 hrs by CCK8 assay; assay type: functional, cell-based; how it was run: as §3
MDA-MB-231 [25] = experiment: Antiproliferative activity against human MDA-MB-231 cells at 40 nM assessed as reduction in cell viability incubated for 48 hrs by EdU staining based laser scanning confocal microscopy; assay type: functional; how it was run: as §2
SiHa [26] = experiment: Induction of apoptosis in human SiHa cells assessed as decrease in Bcl2 expression at 80 nM incubated for 48 hrs by Western blot analysis; assay type: functional, cell-based; how it was run: as §7
T47D [27] = experiment: Antiproliferative activity against human T47D cells assessed as reduction in cell viability at 40 nM incubated for 48 hrs by EdU staining based laser scanning confocal microscopy; assay type: functional; how it was run: as §2
[28] = Toxicity in NOD/SCID BALB/c mouse xenografted with human SiHa cells assessed as body weight at 40 mg/kg, po administered for 21 days; assay type: organism-based; conditions: in vivo, 504 h
How it was run: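 Female NOD/SCID Balb/c mice, 6–8 weeks, implanted subcutaneously in right flank with 2×10^6 SiHa cells in 100 µL medium. At 100 mm³ tumors, randomized (5 mice/group) to daily oral gavage. Body weight monitored every 3 days; study ended day 21.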

SiHa [29] = experiment: Antiproliferative activity against human SiHa cells assessed as reduction in cell viability at 80 nM incubated for 48 hrs by EdU staining based laser scanning confocal microscopy; assay type: functional; how it was run: as §2
T47D [30] = experiment: Induction of apoptosis in human T47D cells at 40 nM incubated for 48 hrs by annexin V FITC and propidium iodide staining based flow cytometry; assay type: functional, cell-based; how it was run: as §8
T47D [31] = experiment: Inhibition of colony formation in human T47D cells at 40 nM incubated for 5 days by crystal violet staining based light microscopy; assay type: functional, cell-based
How it was run: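 MDA-MB-231, T-47D, SiHa and HeLa cells seeded at 4×10^3/well and cultured with varying concentrations of drug or vehicle for 5 days. Fixed in 20% methanol, stained with 0.5% crystal violet, photographed under light microscopy. DMEM (T-47D) with 10% FBS, 37°C, 5% CO2.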

In the case of `CCN1CCN(Cc2ccc(Nc3ncc(F)c(-c4cc(F)c5nc(C)n(C(C)C)c5c4)n3)nc2)CC1` [ABEMACICLIB], the Activity (SiHa [1]) is reported as “Active”, the inhibition (HeLa [2]) is reported as “Active” and the IC50 (HUVEC [3]) is reported as 403 nM. The inhibition (MDA-MB-231 [4]) was “Active”, the Activity (HeLa [5]) was “Active” and the TGI (SiHa [6]) was “Active”. For the same compound, the IC50 (MDA-MB-231 [7]) was 62 nM, the Activity (HeLa [8]) was “Active” and the inhibition (SiHa [9]) was “Active”. For the same compound, the inhibition (SiHa [10]) was “Active”, the IC50 (HeLa [11]) was 768 nM and the Activity (T47D [12]) was “Active”. The inhibition (SiHa [13]) was “Active”, the Activity (SiHa [14]) was “Active” and the inhibition [15] was 99%. For the same compound, the inhibition (HeLa [16]) was “Active”, the Activity (MDA-MB-231 [17]) was “Active” and the IC50 (SiHa [18]) was 861 nM. For the same compound, the Activity (MDA-MB-231 [19]) was “Active”, the Activity (HeLa [20]) was “Active” and the inhibition (HUVEC [21]) was “Active”. For the same compound, the Activity (MDA-MB-231 [22]) was “Active”, the Activity (T47D [23]) was “Active” and the IC50 (T47D [24]) was 145 nM. The inhibition (MDA-MB-231 [25]) was “Active”, the Activity (SiHa [26]) was “Active” and the inhibition (T47D [27]) was “Active”. For the same compound, the Activity [28] was “Non-Toxic”, the inhibition (SiHa [29]) was “Active” and the Activity (T47D [30]) was “Active”. For the same compound, the inhibition (T47D [31]) was “Active”.
